Test results as given in ChEMBL document CHEMBL4152217, “Quinonoid compounds via reactions of lawsone and 2-aminonaphthoquinone with α-bromonitroalkenes and nitroallylic acetates: Structural diversity by C-ring modification and cytotoxic evaluation against cancer cells” (Eur J Med Chem, 2018).

Key:
PC-3 = test: Cytotoxicity against human PC3 cells assessed as reduction in cell viability after 72 hrs by MTT assay; assay type: functional, cell-based; details: PC-3, 72 h
Summary of the method: (§1)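 MTT viability assay. Cancer lines grown in RPMI 1640 and L929 fibroblasts in DMEM, each with 10% FBS, 2 mM glutamine, penicillin/streptomycin, 37 °C, 5% CO2. PBMC were taken from healthy donors by density-gradient centrifugation, kept in RPMI with 20% FBS and stimulated with 2% phytohemagglutinin. Cells were exposed 72 h (0.01–27.32 µM). MTT 0.5 mg/mL for 3 h, absorbance read at 550 nm. IC50 with 95% CI from nonlinear regression; triplicate, ≥3 independent experiments.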

HCT-116 [1] = test: Cytotoxicity against human HCT116 cells assessed as reduction in cell viability after 72 hrs by MTT assay; assay type: functional, cell-based; details: HCT-116, 72 h; summary of the method: as §1
HL-60 = test: Cytotoxicity against human HL60 cells assessed as reduction in cell viability after 72 hrs by MTT assay; assay type: functional, cell-based; details: HL-60, 72 h; summary of the method: as §1
SF-295 = test: Cytotoxicity against human SF295 cells assessed as reduction in cell viability after 72 hrs by MTT assay; details: SF-295, 72 h
NCI-H460 = test: Cytotoxicity against human NCI-H460 cells assessed as reduction in cell viability after 72 hrs by MTT assay; details: NCI-H460, 72 h
L929 = test: Cytotoxicity against mouse L929 cells assessed as reduction in cell viability after 72 hrs by MTT assay; assay type: cell-based; details: L929, 72 h; summary of the method: as §1
PBMC = test: Cytotoxicity against human PBMC cells assessed as reduction in cell viability after 72 hrs by MTT assay
OVCAR-8 = test: Cytotoxicity against human OVCAR8 cells assessed as reduction in cell viability after 72 hrs by MTT assay; details: OVCAR-8, 72 h
MX1 = test: Cytotoxicity against human MX1 cells assessed as reduction in cell viability after 72 hrs by MTT assay; details: MX1, 72 h
Jurkat = test: Cytotoxicity against human Jurkat cell viability after 72 hrs by MTT assay
HCT-116 [2] = test: Induction in oxidative stress in human HCT116 cells assessed as increase in nitrite level after 24 hrs by Griess reagent based assay; assay type: functional, cell-based
Summary of the method: (§2)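 HCT-116 cells were treated 24 h. Culture supernatant was mixed 1:1 with Griess reagent (sulfanilamide/N-(1-naphthyl)ethylenediamine in H3PO4) for 10 min at room temperature, and absorbance read at 560 nm. Nitrate/nitrite was quantified against a NaNO2 standard curve (0.75–100 µM). Vehicle was the negative control and H2O2 10 µM the positive control; three independent experiments, mean ± S.E.M.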

HCT-116 [3] = test: Induction in oxidative stress in human HCT116 cells assessed as nitrite level at 5 uM after 24 hrs by Griess reagent based assay; assay type: functional; summary of the method: as §2
HCT-116 [4] = test: Induction in oxidative stress in human HCT116 cells assessed as nitrite level at 10 uM after 24 hrs by Griess reagent based assay; assay type: functional; summary of the method: as §2
HCT-116 [5] = test: Induction of DNA damage in human HCT116 cells assessed as DNA damage index at 5 uM after 24 hrs by ethidium bromide staing based flurescence microscopic analysis (8.3 +/- 0.88); assay type: functional
HCT-116 [6] = test: Induction of DNA damage in human HCT116 cells assessed as DNA damage index at 10 uM after 24 hrs by ethidium bromide staing based flurescence microscopic analysis (8.3 +/- 0.88); assay type: functional
[7] = Selectivity index, ratio of IC50 for human PBMC cells to IC50 for human NCI-H460 cells; assay type: toxicity; details: PBMC cells versus NCI-H460 cells

`O=C1c2ccccc2C(=O)c2c(-c3cccc4c3OCO4)coc21` showed an IC50 (PC-3) of 2.54 µM, an IC50 (HCT-116 [1]) of 2.76 µM and an IC50 (HL-60) of 2.23 µM. The IC50 (SF-295) was 3.71 µM, the IC50 (NCI-H460) was 3.61 µM and the IC50 (L929) was > 15.7 µM. The IC50 (PBMC) was > 15.7 µM, the IC50 (OVCAR-8) was 3.08 µM and the IC50 (MX1) was 2.92 µM. The IC50 (Jurkat) was 2.04 µM, the Activity (HCT-116 [2]) was “Dose-dependent effect” and the Activity (HCT-116 [3]) was 5.33 µM. For the same compound, the Activity (HCT-116 [4]) was 8.33 µM, the Activity_index (HCT-116 [5]) was 42.88 and the Activity_index (HCT-116 [6]) was 82.77.
`O=C1c2ccccc2C(=O)c2c(-c3cccc4ccccc34)coc21` showed an IC50 (PC-3) of 1.82 µM, an IC50 (HCT-116 [1]) of 6.17 µM and an IC50 (HL-60) of 2.37 µM. The IC50 (SF-295) was 4.44 µM, the IC50 (NCI-H460) was 3.79 µM and the IC50 (L929) was 13 µM. For the same compound, the IC50 (PBMC) was > 15.4 µM, the IC50 (OVCAR-8) was 3.88 µM and the IC50 (MX1) was 3.3 µM. The IC50 (Jurkat) was 2.09 µM.
In the case of `O=C1c2ccccc2C(=O)c2c(-c3cccs3)coc21`, the IC50 (PC-3) is reported as 4.85 µM, the IC50 (HCT-116 [1]) is reported as 5.17 µM and the IC50 (HL-60) is reported as 3.28 µM. For the same compound, the IC50 (SF-295) was 4.96 µM, the IC50 (NCI-H460) was 5.67 µM and the IC50 (L929) was > 17.9 µM. The IC50 (PBMC) was > 17.9 µM, the IC50 (OVCAR-8) was 5.39 µM and the IC50 (MX1) was 4.92 µM. It also gave an IC50 (Jurkat) of 4.21 µM.
Work on `CSc1ccc(-c2coc3c2C(=O)c2ccccc2C3=O)cc1` yielded an IC50 (PC-3) of 2.49 µM, an IC50 (HCT-116 [1]) of 6.03 µM and an IC50 (HL-60) of 3.09 µM. For the same compound, the IC50 (SF-295) was 3.43 µM, the IC50 (NCI-H460) was 4.68 µM and the IC50 (L929) was > 15.6 µM. For the same compound, the IC50 (PBMC) was > 15.6 µM, the IC50 (OVCAR-8) was 4.09 µM and the IC50 (MX1) was 4.74 µM. The IC50 (Jurkat) was 2.18 µM.
In the case of `O=C1c2ccccc2C(=O)c2c(-c3ccc(Br)cc3)coc21`, the IC50 (PC-3) is reported as 2.61 µM, the IC50 (HCT-116 [1]) is reported as 5.39 µM and the IC50 (HL-60) is reported as 2.64 µM. For the same compound, the IC50 (SF-295) was 3.49 µM, the IC50 (NCI-H460) was 4.88 µM and the IC50 (L929) was > 14.2 µM. The IC50 (PBMC) was > 14.2 µM, the IC50 (OVCAR-8) was 2.98 µM and the IC50 (MX1) was 3.23 µM. It also gave an IC50 (Jurkat) of 2.78 µM.
In the case of `COc1ccc(-n2cc(-c3ccc(Cl)cc3)c3c2C(=O)c2ccccc2C3=O)cc1`, the IC50 (PC-3) is reported as 8.66 µM, the IC50 (HCT-116 [1]) is reported as 8.88 µM and the IC50 (HL-60) is reported as 3.15 µM. For the same compound, the IC50 (SF-295) was 4.28 µM, the IC50 (NCI-H460) was 3.81 µM and the IC50 (L929) was > 12.1 µM. For the same compound, the IC50 (PBMC) was > 12.1 µM and the selectivity ratio [7] was > 3.1.
For `COc1ccc(-c2coc3c2C(=O)c2ccccc2C3=O)cc1OC`, the IC50 (PC-3) was 3.89 µM, the IC50 (HCT-116 [1]) was 5.2 µM and the IC50 (HL-60) was 3.41 µM. The IC50 (SF-295) was 3.74 µM, the IC50 (NCI-H460) was 4.07 µM and the IC50 (L929) was > 15 µM. The IC50 (PBMC) was > 15 µM, the IC50 (OVCAR-8) was 4.69 µM and the IC50 (MX1) was 5.05 µM. For the same compound, the IC50 (Jurkat) was 3.71 µM.
